Measurements: paper PMC3355950 (The Journal of Neuroscience, 2012)

How the values were obtained:
[1] = target: GluN1/GluN2A (Rattus norvegicus, UniProt P35439+Q00959); test: Whole-cell voltage-clamp recordings, HEK293 cells, rapid solution exchange; type: cell-based; settings: 50 μM glutamate
Method in brief: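 HEK293 cells were plated on poly-D-lysine coverslips about 48 h ahead and calcium-phosphate cotransfected with GluN1, GluN2A and GFP (1:1:1). 200 μM D,L-APV and 200 μM 7-chlorokynurenic acid were added after transfection. Whole-cell recording was done about 24 h later at −60 mV and 23°C on lifted cells with piezo-driven theta-glass exchange.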

[2] = tested on: GluN2B-containing NMDA receptors; settings: ref Williams, 1993; cited from earlier work
[3] = brief application (10 ms) of 1000 μM glycine, antagonist 0.3 μM

GluN1/GluN2A, sequence (Q00959 23-1464, other chains not shown): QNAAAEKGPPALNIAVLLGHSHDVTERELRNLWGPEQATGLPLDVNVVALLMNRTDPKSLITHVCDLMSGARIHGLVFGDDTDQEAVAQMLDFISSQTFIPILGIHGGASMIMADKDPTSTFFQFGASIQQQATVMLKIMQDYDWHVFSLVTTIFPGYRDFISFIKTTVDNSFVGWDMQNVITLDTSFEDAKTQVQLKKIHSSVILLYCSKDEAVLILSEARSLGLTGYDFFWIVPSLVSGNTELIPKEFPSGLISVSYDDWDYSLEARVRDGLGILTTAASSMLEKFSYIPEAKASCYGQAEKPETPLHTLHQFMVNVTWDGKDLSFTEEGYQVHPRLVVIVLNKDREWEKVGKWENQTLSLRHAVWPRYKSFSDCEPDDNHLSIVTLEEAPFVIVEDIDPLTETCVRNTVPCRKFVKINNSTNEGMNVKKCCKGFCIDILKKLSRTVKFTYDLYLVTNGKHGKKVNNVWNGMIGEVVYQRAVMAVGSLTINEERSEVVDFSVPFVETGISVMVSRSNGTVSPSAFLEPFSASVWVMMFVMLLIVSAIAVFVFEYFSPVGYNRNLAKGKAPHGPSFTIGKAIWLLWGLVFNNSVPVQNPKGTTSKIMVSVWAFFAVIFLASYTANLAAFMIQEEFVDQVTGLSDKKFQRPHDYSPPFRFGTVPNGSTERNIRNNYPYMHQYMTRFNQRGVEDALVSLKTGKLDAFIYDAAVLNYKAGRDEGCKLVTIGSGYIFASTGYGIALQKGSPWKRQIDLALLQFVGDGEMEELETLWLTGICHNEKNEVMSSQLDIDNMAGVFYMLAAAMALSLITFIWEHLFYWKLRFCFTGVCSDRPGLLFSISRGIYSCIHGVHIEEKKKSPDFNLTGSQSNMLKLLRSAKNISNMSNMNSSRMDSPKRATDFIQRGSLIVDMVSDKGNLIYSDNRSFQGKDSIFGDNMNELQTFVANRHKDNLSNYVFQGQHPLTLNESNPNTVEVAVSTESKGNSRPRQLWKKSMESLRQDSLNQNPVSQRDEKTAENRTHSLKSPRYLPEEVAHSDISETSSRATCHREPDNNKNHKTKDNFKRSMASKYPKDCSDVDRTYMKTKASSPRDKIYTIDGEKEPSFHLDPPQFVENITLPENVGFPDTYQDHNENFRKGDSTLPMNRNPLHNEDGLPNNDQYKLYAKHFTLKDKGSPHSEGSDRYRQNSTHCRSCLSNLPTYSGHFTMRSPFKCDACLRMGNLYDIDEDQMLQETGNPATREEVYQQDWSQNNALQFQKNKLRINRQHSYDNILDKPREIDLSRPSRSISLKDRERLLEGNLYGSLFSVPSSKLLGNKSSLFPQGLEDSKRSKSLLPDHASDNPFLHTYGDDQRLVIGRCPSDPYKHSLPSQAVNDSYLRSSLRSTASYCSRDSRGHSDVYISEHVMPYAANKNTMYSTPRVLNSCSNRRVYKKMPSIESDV

SMILES: O=C(O)c1cc(O)c2c(Cl)cc(Cl)cc2n1 [DCKA, 7,5-dichlorokynurenic acid]
- Peak response to a brief glycine application ([1]; 0.3 μM, 1 mM glycine 10 ms): 43 ± 13 % of control
- Effect on deactivation time course ([1]; 0.3 μM, brief (10 ms) or long (5 seconds) 1 mM glycine): did not alter the deactivation time course

SMILES: O=C(O)c1cc(O)c2ccc(Cl)cc2n1 [7CKA, 7-chlorokynurenic acid]
- % fast [1, 3]: 34 ± 6%
- τfast [1, 3]: 46 ± 7 ms
- τslow [1, 3]: 158 ± 10 ms
- deactivation time constant, mono-exponential fit (τslow) ([1]; long application (5 seconds) of 1000 μM glycine, antagonist 0.3 μM): 128 ± 14 ms

SMILES: CC(C(O)c1ccc(O)cc1)N1CCC(Cc2ccccc2)CC1 (stereo not shown) [ifenprodil]
- selectivity for GluN2B-containing NMDA receptors [2]: over 500 fold
